Measurements as given in ChEMBL document CHEMBL1148336, “3-Aminopyrazole inhibitors of CDK2/cyclin A as antitumor agents. 1. Lead finding” (J Med Chem, 2004).

Key:
Rattus norvegicus [1] = species: Rattus norvegicus; test: Metabolic rate for compound was observed in rat hepatocytes; type: ADME, Liver, Hepatocyte
In short: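 Compound at 1 μM was incubated with 10^6 rat hepatocytes in 1 mL Leibovitz's medium at 37 °C with shaking. Samples were taken at 0.5–90 min and quenched in ice-cold acetonitrile. Parent was quantified by LC/MS/MS, with hepatocyte-free controls and reference clearance drugs.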

[2] = Steady-state volume of distribution was evaluated for the compound after i.v. administration at a dose of 5 mg/kg was measured in rats; type: ADME, organism-based; design: dose 5 mg/kg, route intravenous; conditions: rat, in vivo, iv, read-out: Vss
In short: (§1)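 Male Sprague Dawley rats (~270), fasted overnight, received a single iv or oral dose in PEG400, 4% Tween 80/dextrose (60:40), three rats per route. Jugular/catheter blood was drawn predose and at 5, 15 and 30 min and 1, 2, 4, 6 and 24 h, and plasma was analysed by LC/MS/MS. Analysis was noncompartmental: Cmax/Tmax observed, AUC by linear trapezoidal rule, and F from dose-normalized oral/iv AUC.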

[3] = In vivo retention time was evaluated for the compound after i.v. administration at a dose of 5 mg/kg was measured in rats; type: ADME, organism-based; design: dose 5 mg/kg, route intravenous; conditions: rat, iv; in short: as §1
Rattus norvegicus [4] = test: In vivo half-life period for compound after i.v. administration at a dose of 5 mg/kg was measured in rats; type: ADME, organism-based; design: dose 5 mg/kg, route intravenous; conditions: iv; in short: as §1
[5] = Oral bioavailability after oral (po) administration at a dose of 10 mg/kg was measured in rats; type: ADME, organism-based; conditions: rat, in vivo, read-out: Bioavailabiility; in short: as §1
[6] = Solubility of compound was determined in buffer at a pH of 7; type: physicochemical; conditions: pH 7
In short: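 Nonequilibrium turbidimetric solubility. 10 mM DMSO stock was diluted into pH 7 buffer (2.5% DMSO), and turbidity was read at 50 and 250 μM. Solubility is the average of the highest clear and lowest turbid concentrations.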

[7] = target: CDC7/DBF4 (Cell division cycle 7-related protein kinase/Activator of S phase kinase) (Homo sapiens, UniProt O00311); test: Inhibition of CDC7/DBF4 kinase activity; type: protein-complex assay
In short: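 Recombinant CDC7/DBF4 (insect cells), 18 nM, with MCM2 substrate in 50 mM Hepes pH 7.5, 5 mM MgCl2, 1 mM DTT, 3 μM NaVO3. ATP/33P-γ-ATP at 2Km, substrate at 5Km, 1% DMSO, compound 10 to 0.0015 μM in 3-fold steps, 30–90 min at room temperature. SPA bead capture.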

[8] = target: Fibroblast growth factor receptor 1 (Homo sapiens, UniProt P11362); test: Inhibition of Fibroblast growth factor receptor 1
Chain of Fibroblast growth factor receptor 1 (P11362 whole entry): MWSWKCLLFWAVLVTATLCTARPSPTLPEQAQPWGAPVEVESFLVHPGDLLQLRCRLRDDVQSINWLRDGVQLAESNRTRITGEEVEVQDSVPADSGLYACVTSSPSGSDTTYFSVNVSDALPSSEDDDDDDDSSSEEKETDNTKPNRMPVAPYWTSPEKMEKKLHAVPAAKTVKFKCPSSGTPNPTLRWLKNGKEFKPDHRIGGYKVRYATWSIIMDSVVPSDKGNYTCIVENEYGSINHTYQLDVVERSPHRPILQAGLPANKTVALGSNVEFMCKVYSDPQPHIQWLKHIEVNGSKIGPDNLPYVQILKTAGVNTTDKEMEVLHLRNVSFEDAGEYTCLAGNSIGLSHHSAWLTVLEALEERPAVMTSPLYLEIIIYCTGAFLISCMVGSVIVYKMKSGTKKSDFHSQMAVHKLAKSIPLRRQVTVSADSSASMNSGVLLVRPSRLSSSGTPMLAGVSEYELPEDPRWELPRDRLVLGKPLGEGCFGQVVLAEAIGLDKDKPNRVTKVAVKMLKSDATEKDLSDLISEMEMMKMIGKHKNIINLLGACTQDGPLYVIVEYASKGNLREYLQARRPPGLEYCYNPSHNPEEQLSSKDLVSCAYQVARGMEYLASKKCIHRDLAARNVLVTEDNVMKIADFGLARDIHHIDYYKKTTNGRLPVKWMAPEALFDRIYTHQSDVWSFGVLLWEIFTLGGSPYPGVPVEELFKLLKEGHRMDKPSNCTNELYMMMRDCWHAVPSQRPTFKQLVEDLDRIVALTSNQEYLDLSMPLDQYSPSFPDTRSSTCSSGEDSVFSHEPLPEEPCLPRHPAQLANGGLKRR
In short: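 Radiolabelled ATP at 2Km, substrate 5Km, 1% DMSO, compound 10 to 0.0015 μM, 30–90 min at room temperature. SPA capture.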

[9] = target: Inhibitor of nuclear factor kappa-B kinase subunit beta (Homo sapiens, UniProt O14920); test: Inhibition of I-kappa-B-kinase beta activity
In short: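 ATP/33P-γ-ATP 2Km, substrate 5Km, 1% DMSO, 10–0.0015 μM compound, 30–90 min at room temperature. SPA detection.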

[10] = target: Insulin-like growth factor 1 receptor (Homo sapiens, UniProt P08069); test: Inhibition of Insulin-like growth factor I receptor
Chain of Insulin-like growth factor 1 receptor (P08069 31-736 limits assumed): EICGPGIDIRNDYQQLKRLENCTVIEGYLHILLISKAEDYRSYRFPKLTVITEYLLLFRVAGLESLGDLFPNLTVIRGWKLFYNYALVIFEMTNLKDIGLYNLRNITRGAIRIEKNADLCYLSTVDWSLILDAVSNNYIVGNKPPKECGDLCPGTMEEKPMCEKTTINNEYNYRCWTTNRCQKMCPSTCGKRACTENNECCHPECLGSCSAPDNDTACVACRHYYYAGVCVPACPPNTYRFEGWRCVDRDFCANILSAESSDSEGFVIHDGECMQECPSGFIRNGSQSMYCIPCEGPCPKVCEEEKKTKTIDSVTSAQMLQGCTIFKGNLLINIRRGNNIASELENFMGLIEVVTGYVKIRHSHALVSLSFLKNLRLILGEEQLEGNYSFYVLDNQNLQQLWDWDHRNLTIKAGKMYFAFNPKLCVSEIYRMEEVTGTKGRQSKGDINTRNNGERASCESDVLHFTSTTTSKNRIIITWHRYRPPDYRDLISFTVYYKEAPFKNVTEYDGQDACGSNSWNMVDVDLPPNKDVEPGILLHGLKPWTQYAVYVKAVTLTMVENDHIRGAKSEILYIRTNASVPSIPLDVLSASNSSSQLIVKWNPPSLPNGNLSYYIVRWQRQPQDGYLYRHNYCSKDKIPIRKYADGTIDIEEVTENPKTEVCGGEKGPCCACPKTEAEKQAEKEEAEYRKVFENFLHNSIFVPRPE
Chain of Insulin-like growth factor 1 receptor (P08069 741-1367 limits assumed): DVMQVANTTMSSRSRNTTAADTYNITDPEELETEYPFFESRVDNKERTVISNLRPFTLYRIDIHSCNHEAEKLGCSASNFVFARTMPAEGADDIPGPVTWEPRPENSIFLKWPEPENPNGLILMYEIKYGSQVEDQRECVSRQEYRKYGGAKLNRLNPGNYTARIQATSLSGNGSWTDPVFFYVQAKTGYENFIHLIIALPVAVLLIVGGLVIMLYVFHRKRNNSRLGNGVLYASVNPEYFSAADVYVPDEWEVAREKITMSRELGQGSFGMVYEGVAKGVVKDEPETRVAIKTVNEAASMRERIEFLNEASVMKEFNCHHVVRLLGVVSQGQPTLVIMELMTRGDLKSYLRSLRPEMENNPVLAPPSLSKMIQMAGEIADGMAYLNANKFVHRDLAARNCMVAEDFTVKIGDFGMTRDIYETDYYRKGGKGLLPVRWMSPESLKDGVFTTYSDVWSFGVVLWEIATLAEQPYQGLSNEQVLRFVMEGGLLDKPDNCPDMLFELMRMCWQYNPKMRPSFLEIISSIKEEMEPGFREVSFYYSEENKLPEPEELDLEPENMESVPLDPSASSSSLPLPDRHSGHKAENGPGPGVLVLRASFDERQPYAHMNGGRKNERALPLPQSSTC
In short: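 IGF1R (6 nM, insect-cell recombinant) phosphorylating IRStide in 50 mM Hepes pH 7.5, 3 mM MnCl2, 1 mM DTT, 3 μM NaVO3. 33P-ATP mix at 2Km, substrate 5Km, 1% DMSO. Compound in 3-fold series from 10 μM, 30–90 min at room temperature. SPA counting.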

Insulin receptor = Insulin receptor (Homo sapiens, UniProt P06213); test: Inhibition of IR kinase activity
In short: (§2)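 Radiometric kinase assay. Enzyme (0.7–100 nM) and substrate (5Km) incubated with ATP/33P-γ-ATP (2Km) and compound serially diluted 3-fold from 10 to 0.0015 μM, 1% DMSO, 30–90 min at room temperature. Product separated by SPA, Dowex or phosphocellulose filter, then counted.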

[11] = target: Mitogen-activated protein kinase 14 (Homo sapiens, UniProt Q16539); test: Inhibition of Mitogen-activated protein kinase p38 alpha; in short: as §2
[12] = target: 3-phosphoinositide-dependent protein kinase 1 (Homo sapiens, UniProt O15530); test: Inhibition of PDK1 kinase activity; in short: as §2
[13] = target: Serine/threonine-protein kinase PLK1 (Homo sapiens, UniProt P53350); test: Inhibition of PLK1 kinase; in short: as §2
[14] = target: RAC-alpha serine/threonine-protein kinase (Homo sapiens, UniProt P31749); test: Inhibition of Protein kinase B (Akt-1)
In short: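 Recombinant AKT-1 (insect cells), 5 nM, with AKTtide in 10 mM Tris-HCl pH 7.4, 10 mM MgCl2, 7.4 mM DTT. ATP/33P-γ-ATP at 2Km, substrate at 5Km, 1% DMSO. 3-fold dilutions from 10 μM, 30–90 min at room temperature. Dowex resin separation, supernatant radioactivity counted.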

[15] = target: Tyrosine-protein kinase Lyn (Homo sapiens, UniProt P07948); test: Inhibition of Protein tyrosine kinase Lyn; in short: as §2
Chain of Tyrosine-protein kinase Lyn (P07948 whole entry): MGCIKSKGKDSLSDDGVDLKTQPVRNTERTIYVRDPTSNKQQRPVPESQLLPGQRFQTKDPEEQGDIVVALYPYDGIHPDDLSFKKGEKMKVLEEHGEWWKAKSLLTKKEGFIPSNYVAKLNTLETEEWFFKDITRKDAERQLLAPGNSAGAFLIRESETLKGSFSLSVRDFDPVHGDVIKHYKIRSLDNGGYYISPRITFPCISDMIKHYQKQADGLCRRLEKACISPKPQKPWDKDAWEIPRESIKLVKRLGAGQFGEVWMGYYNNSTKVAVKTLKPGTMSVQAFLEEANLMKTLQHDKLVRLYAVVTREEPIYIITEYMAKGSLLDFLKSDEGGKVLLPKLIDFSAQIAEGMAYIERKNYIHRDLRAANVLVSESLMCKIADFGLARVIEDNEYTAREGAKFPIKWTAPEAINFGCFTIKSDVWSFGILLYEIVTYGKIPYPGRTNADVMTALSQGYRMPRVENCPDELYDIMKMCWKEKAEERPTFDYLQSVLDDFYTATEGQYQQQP

[16] = target: Serine/threonine-protein kinase Chk1 (Homo sapiens, UniProt O14757); test: Inhibition of Serine/threonine-protein kinase Chk1
Chain of Serine/threonine-protein kinase Chk1 (O14757 whole entry): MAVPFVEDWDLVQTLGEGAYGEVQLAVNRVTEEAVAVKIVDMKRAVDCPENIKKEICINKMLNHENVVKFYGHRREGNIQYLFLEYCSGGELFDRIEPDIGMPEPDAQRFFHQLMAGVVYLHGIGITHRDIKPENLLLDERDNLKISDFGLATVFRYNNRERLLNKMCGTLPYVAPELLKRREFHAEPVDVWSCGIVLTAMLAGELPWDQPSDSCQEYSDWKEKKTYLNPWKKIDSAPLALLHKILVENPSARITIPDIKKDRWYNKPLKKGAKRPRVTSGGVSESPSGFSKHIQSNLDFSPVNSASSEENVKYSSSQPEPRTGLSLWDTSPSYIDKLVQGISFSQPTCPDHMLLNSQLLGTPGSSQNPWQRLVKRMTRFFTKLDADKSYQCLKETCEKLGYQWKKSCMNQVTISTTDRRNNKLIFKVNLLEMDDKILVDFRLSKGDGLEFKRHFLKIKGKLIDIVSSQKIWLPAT
In short: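 ATP/33P-γ-ATP 2Km, substrate 5Km, 1% DMSO, compound 10–0.0015 μM, 30–90 min at room temperature. SPA.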

[17] = target: Inhibitor of nuclear factor kappa-B kinase subunit epsilon (Homo sapiens, UniProt Q14164); test: Inhibition of IKKi (IKK epsilon) kinase activity; in short: as §2
Chain of Inhibitor of nuclear factor kappa-B kinase subunit epsilon (Q14164 whole entry): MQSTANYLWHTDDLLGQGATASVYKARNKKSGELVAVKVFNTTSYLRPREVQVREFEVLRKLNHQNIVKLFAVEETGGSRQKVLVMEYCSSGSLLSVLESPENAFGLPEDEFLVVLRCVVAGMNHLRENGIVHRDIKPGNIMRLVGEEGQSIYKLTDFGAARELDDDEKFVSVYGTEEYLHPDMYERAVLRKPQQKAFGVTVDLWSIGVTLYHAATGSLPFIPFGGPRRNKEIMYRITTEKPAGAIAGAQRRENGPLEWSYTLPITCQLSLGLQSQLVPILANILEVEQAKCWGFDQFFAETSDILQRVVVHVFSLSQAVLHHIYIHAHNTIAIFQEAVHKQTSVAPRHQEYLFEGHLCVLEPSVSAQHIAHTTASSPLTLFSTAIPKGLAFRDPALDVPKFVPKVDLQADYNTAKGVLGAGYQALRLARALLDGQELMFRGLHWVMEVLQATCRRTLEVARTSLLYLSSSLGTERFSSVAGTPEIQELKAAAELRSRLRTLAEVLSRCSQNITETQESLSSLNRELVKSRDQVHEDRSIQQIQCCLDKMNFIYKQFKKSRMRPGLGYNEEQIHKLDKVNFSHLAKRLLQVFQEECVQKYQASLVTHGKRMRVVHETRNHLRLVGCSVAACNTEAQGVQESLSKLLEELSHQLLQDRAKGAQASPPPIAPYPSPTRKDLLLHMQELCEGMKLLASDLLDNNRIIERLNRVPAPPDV

[18] = target: Tyrosine-protein kinase ABL (Homo sapiens, UniProt P00519+P42684); test: Inhibition of V-abl tyrosine kinase (ABL); type: protein assay
In short: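 ABL at 1.2 nM, recombinant from insect cells, with MBP in 50 mM Hepes pH 7.5, 3 mM MgCl2, 3 mM MnCl2, 1 mM DTT, 3 μM NaVO3. 2Km ATP/33P-γ-ATP, 5Km substrate, 1% DMSO. 3-fold series from 10 μM, 30–90 min at room temperature. SPA readout.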

[19] = target: Vascular endothelial growth factor receptor 2 (Homo sapiens, UniProt P35968); test: Inhibition of VEGFR-2 kinase activity; in short: as §2
[20] = target: Vascular endothelial growth factor receptor 3 (Homo sapiens, UniProt P35916); test: Inhibition of Vascular endothelial growth factor receptor 3; in short: as §2
[21] = target: Tyrosine-protein kinase ZAP-70 (Homo sapiens, UniProt P43403); test: Inhibition of Zeta-chain (TCR) associated protein kinase 70 kDa (ZAP70); in short: as §2
[22] = target: Serine/threonine-protein kinase PAK 4 (Homo sapiens, UniProt O96013); test: Inhibition of PAK4 kinase; in short: as §2
Chain of Serine/threonine-protein kinase PAK 4 (O96013 whole entry): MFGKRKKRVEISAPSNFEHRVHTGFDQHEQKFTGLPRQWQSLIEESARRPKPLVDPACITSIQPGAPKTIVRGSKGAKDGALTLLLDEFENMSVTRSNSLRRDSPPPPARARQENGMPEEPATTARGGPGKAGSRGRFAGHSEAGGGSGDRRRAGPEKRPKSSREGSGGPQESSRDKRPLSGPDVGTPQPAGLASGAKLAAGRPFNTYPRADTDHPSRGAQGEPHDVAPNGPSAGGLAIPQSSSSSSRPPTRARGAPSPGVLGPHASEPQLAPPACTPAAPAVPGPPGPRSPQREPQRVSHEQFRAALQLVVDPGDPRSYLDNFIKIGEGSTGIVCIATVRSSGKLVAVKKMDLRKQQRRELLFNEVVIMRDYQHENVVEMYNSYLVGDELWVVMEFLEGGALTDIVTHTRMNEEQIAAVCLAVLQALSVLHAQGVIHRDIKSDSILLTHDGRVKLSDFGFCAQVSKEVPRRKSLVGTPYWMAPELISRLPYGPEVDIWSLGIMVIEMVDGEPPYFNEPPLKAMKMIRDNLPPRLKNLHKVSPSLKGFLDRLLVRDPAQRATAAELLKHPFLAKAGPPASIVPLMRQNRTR

[23] = target: High affinity nerve growth factor receptor (Homo sapiens, UniProt P04629); test: Inhibition of Trk A kinase activity; in short: as §2
[24] = target: Hepatocyte growth factor receptor (Homo sapiens, UniProt P08581); test: Inhibition of MET kinase activity; in short: as §2
[25] = target: Cyclin-dependent kinase 4/cyclin D1 (Homo sapiens, UniProt P11802)
[26] = target: Aurora kinase A (Homo sapiens) (UniProt O14965); test: Inhibition of Aurora kinase A
Chain of Aurora kinase A (Homo sapiens) (O14965 whole entry, looked up): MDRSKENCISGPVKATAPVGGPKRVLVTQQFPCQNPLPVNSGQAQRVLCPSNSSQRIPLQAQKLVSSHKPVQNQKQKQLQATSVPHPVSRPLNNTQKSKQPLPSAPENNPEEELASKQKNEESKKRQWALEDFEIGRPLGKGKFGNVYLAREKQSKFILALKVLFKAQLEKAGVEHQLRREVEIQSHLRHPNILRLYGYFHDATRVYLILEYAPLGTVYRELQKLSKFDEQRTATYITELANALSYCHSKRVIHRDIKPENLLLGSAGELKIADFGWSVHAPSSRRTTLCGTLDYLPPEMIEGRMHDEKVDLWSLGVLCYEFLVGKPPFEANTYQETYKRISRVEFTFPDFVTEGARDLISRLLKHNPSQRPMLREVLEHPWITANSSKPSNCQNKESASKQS

O=C(Cc1ccc2ccccc2c1)Nc1cc(C2CC2)n[nH]1
22 µM: solubility [6]
> 10 µM: IC50 [7] | IC50 [8] | IC50 [9] | IC50 [10] | IC50 (Insulin receptor) | IC50 [11] | IC50 [12] | IC50 [13] | IC50 [14] | IC50 [15] | IC50 [16] | IC50 [17] | IC50 [18] | IC50 [19] | IC50 [20] | IC50 [21] | IC50 [22] | IC50 [23] | IC50 [24] | IC50 [25] | IC50 [26]
1 h: T1/2 (Rattus norvegicus [4])
89.8%: bioavailability [5]
1.31 h: MRT [3]
27.8 mL/min/kg: Metabolic rate (Rattus norvegicus [1])
1.06 L/kg: Vd [2]
